Experimental data from ChEMBL document CHEMBL3779815, “Synthesis of newer 1,2,3-triazole linked chalcone and flavone hybrid compounds and evaluation of their antimicrobial and cytotoxic activities” (Eur J Med Chem, 2016).
Values after ≈ are worked out from the molar mass of the structure shown.

Experiments:
Staphylococcus aureus = assay: Antibacterial activity against Staphylococcus aureus […] after 18 to 24 hrs by micro-dilution method; format: functional
Escherichia coli = assay: Antibacterial activity against Escherichia coli ATCC 35218 after 18 to 24 hrs by micro-dilution method; format: functional
Candida albicans [1] = assay: Antifungal activity against Candida albicans clinical isolate after 18 to 24 hrs by micro-dilution method; format: functional
Outline: (§1)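 Microdilution MIC run as the antibacterial protocol but on Sabouraud dextrose […] pH 7.3±0.2; compounds 100 to 0.78 μg/mL in twofold steps; saline-prepared inocula 1-2 × 10⁷ cfu/mL, 0.01 mL added; 37 °C aerobic, 18-24 h; MIC read as lowest concentration without visible growth or turbidity; fluconazole reference.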

Pseudomonas aeruginosa = assay: Antibacterial activity against Pseudomonas aeruginosa […] after 18 to 24 hrs by micro-dilution method; format: functional
[2] = Cytotoxicity against human HuH7 cells after 72 hrs by MTT assay; format: cell-based, Huh-7
Outline: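 Huh-7 cells, 4 × 10³/well in DMEM with 10% FBS and penicillin-streptomycin-glutamine; eight 2-fold dilutions 100-0.78 μg/mL, 72 h; MTT added 2-4 h, then isopropanol/Triton X-100/HCl solubilization 2 h dark, RT; absorbance 570 nm; CC50 as mean of at least two experiments in duplicate.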

Candida parapsilosis = assay: Antifungal activity against Candida parapsilosis ATCC 22019 after 18 to 24 hrs by micro-dilution method; format: functional; conditions: Lodderomyces parapsilosis; outline: as §1
Enterococcus faecalis = assay: Antibacterial activity against Enterococcus faecalis ATCC 29212 after 18 to 24 hrs by micro-dilution assay; format: functional
Aspergillus niger = assay: Antifungal activity against Aspergillus niger clinical isolate after 18 to 24 hrs by micro-dilution method; format: functional; outline: as §1
Cryptococcus neoformans = assay: Antifungal activity against Cryptococcus neoformans clinical isolate after 18 to 24 hrs by micro-dilution method; format: functional; outline: as §1
Shigella boydii = assay: Antibacterial activity against Shigella boydii clinical isolate after 18 to 24 hrs by micro-dilution method; format: functional
Candida albicans [3] = assay: Antifungal activity against Candida albicans ATCC 90028 after 18 to 24 hrs by micro-dilution method; format: functional; outline: as §1
Klebsiella pneumoniae = assay: Antibacterial activity against Klebsiella pneumoniae ATCC 27736 after 18 to 24 hrs by micro-dilution method; format: functional
Candida tropicalis = assay: Antifungal activity against Candida tropicalis ATCC 750 after 18 to 24 hrs by micro-dilution method; format: functional; outline: as §1
Plasmodium falciparum = assay: Antimalarial activity against erythrocytic stage of chloroquine sensitive Plasmodium falciparum 3D7 assessed as inhibition of parasitemia after 48 hrs by Giemsa staining based microscopic analysis; format: functional, organism-based; conditions: 3D7, 48 h
Outline: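 Asynchronous culture on human O⁺ erythrocytes, 1-1.5% parasitemia, 4% hematocrit, RPMI-1640 with HEPES, NaHCO₃, glutamine, gentamycin, Albumax II; drug 0.10-100 μg/mL, 48 h, 37 °C, medium changed at 24 h; triplicate wells; Giemsa thin smears, about 4,000 erythrocytes counted at 1,000X; % parasitemia inhibition versus control gives IC50.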

Aspergillus fumigatus = assay: Antifungal activity against Aspergillus fumigatus clinical isolate after 18 to 24 hrs by micro-dilution method; format: functional; outline: as §1
Arthrodermataceae = assay: Antifungal activity against Dermatophyte clinical isolate after 18 to 24 hrs by micro-dilution method; format: functional; outline: as §1

Compound | MIC (Staphylococcus aureus) | MIC (Escherichia coli) | MIC (Candida albicans [1]) | MIC (Pseudomonas aeruginosa) | CC50 at 72 h [2] | MIC (Candida parapsilosis) | MIC (Enterococcus faecalis) | MIC (Aspergillus niger) | MIC (Cryptococcus neoformans) | MIC (Shigella boydii) | MIC (Candida albicans [3]) | MIC (Klebsiella pneumoniae) | MIC (Candida tropicalis) | IC50 (Plasmodium falciparum) | MIC (Aspergillus fumigatus) | MIC (Arthrodermataceae)
COc1cc(O)c(C(=O)/C=C/c2ccc(OC)c(OCc3cn(-c4ccc(Cl)cc4)nn3)c2)c(OC)c1 | > 100 µg/mL | 100 µg/mL (≈ 192 µM) | 12.5 µg/mL (≈ 23.9 µM) | > 100 µg/mL | > 100 µg/mL | 12.5 µg/mL (≈ 23.9 µM) | 100 µg/mL (≈ 192 µM) | 25 µg/mL (≈ 47.9 µM) | 12.5 µg/mL (≈ 23.9 µM) | > 100 µg/mL | 12.5 µg/mL (≈ 23.9 µM) | > 100 µg/mL | 6.25 µg/mL (≈ 12 µM) | 11 µg/mL (≈ 21.1 µM) | 25 µg/mL (≈ 47.9 µM) | 12.5 µg/mL (≈ 23.9 µM)
COc1cc(OC)c2c(=O)cc(-c3ccc(OCc4cn(-c5ccc(F)cc5F)nn4)c(OCc4cn(-c5ccc(F)cc5F)nn4)c3)oc2c1 | > 100 µg/mL | > 100 µg/mL | > 100 µg/mL | > 100 µg/mL | > 100 µg/mL | 100 µg/mL (≈ 143 µM) | 100 µg/mL (≈ 143 µM) | > 100 µg/mL | > 100 µg/mL | > 100 µg/mL | 50 µg/mL (≈ 71.4 µM) | > 100 µg/mL | > 100 µg/mL | 9.25 µg/mL (≈ 13.2 µM) | > 100 µg/mL | > 100 µg/mL
COc1cc(OC)c2c(=O)cc(-c3ccc(OCc4cn(-c5ccc(F)cc5Cl)nn4)c(OC)c3)oc2c1 | 50 µg/mL (≈ 92.9 µM) | 50 µg/mL (≈ 92.9 µM) | 12.5 µg/mL (≈ 23.2 µM) | > 100 µg/mL | > 100 µg/mL | 12.5 µg/mL (≈ 23.2 µM) | > 100 µg/mL | 12.5 µg/mL (≈ 23.2 µM) | 12.5 µg/mL (≈ 23.2 µM) | 50 µg/mL (≈ 92.9 µM) | 12.5 µg/mL (≈ 23.2 µM) | > 100 µg/mL | 12.5 µg/mL (≈ 23.2 µM) | 3.85 µg/mL (≈ 7.16 µM) | 12.5 µg/mL (≈ 23.2 µM) | 25 µg/mL (≈ 46.5 µM)
COc1cc(O)c(C(=O)/C=C/c2ccc(OCc3cn(-c4ccccc4Cl)nn3)c(OC)c2)c(OC)c1 | 12.5 µg/mL (≈ 23.9 µM) | 6.25 µg/mL (≈ 12 µM) | > 100 µg/mL | 12.5 µg/mL (≈ 23.9 µM) | > 100 µg/mL | > 100 µg/mL | 6.25 µg/mL (≈ 12 µM) | > 100 µg/mL | > 100 µg/mL | 6.25 µg/mL (≈ 12 µM) | > 100 µg/mL | 25 µg/mL (≈ 47.9 µM) | > 100 µg/mL | 6.78 µg/mL (≈ 13 µM) | > 100 µg/mL | > 100 µg/mL
COc1cc(O)c(C(=O)/C=C/c2ccc(OCc3cn(-c4ccc(F)cc4F)nn3)c(OCc3cn(-c4ccc(F)cc4F)nn3)c2)c(OC)c1 | 12.5 µg/mL (≈ 17.8 µM) | 6.25 µg/mL (≈ 8.9 µM) | 6.25 µg/mL (≈ 8.9 µM) | 12.5 µg/mL (≈ 17.8 µM) | > 100 µg/mL | 12.5 µg/mL (≈ 17.8 µM) | 6.25 µg/mL (≈ 8.9 µM) | 25 µg/mL (≈ 35.6 µM) | 6.25 µg/mL (≈ 8.9 µM) | 6.25 µg/mL (≈ 8.9 µM) | 6.25 µg/mL (≈ 8.9 µM) | 12.5 µg/mL (≈ 17.8 µM) | 12.5 µg/mL (≈ 17.8 µM) | 8.86 µg/mL (≈ 12.6 µM) | 25 µg/mL (≈ 35.6 µM) | 12.5 µg/mL (≈ 17.8 µM)
COc1cc(O)c(C(=O)/C=C/c2ccc(OC)c(OCc3cn(-c4ccc(F)cc4F)nn3)c2)c(OC)c1 | 100 µg/mL (≈ 191 µM) | 50 µg/mL (≈ 95.5 µM) | > 100 µg/mL | > 100 µg/mL | > 100 µg/mL | > 100 µg/mL | 25 µg/mL (≈ 47.8 µM) | 50 µg/mL (≈ 95.5 µM) | > 100 µg/mL | 12.5 µg/mL (≈ 23.9 µM) | > 100 µg/mL | > 100 µg/mL | > 100 µg/mL | 9.54 µg/mL (≈ 18.2 µM) | 50 µg/mL (≈ 95.5 µM) | > 100 µg/mL
COc1cc(O)c(C(=O)/C=C/c2ccc(OC)c(OCc3cn(-c4ccc(F)cc4Cl)nn3)c2)c(OC)c1 | 100 µg/mL (≈ 185 µM) | > 100 µg/mL | > 100 µg/mL | > 100 µg/mL | > 100 µg/mL | > 100 µg/mL | > 100 µg/mL | > 100 µg/mL | > 100 µg/mL | > 100 µg/mL | > 100 µg/mL | > 100 µg/mL | > 100 µg/mL | 4.92 µg/mL (≈ 9.11 µM) | > 100 µg/mL | > 100 µg/mL
COc1cc(OC)c2c(=O)cc(-c3ccc(OCc4cn(-c5ccc(F)cc5F)nn4)c(OC)c3)oc2c1 | > 100 µg/mL | > 100 µg/mL | > 100 µg/mL | > 100 µg/mL | > 100 µg/mL | > 100 µg/mL | > 100 µg/mL | > 100 µg/mL | > 100 µg/mL | > 100 µg/mL | > 100 µg/mL | > 100 µg/mL | > 100 µg/mL | 4.79 µg/mL (≈ 9.19 µM) | > 100 µg/mL | > 100 µg/mL
C[C@@H]1CC[C@H]2[C@@H](C)C(=O)O[C@@H]3O[C@@]4(C)CC[C@@H]1[C@]32OO4 [ARTEMISININ] |  |  |  |  | > 100 µg/mL |  |  |  |  |  |  |  |  | 0.00112 µg/mL (≈ 0.00396 µM) |  | 
